Measured values as given in ChEMBL document CHEMBL1140884, “Oligodeoxyribonucleotide-based antagonists for Toll-like receptors 7 and 9” (2009).
Calls of active or inactive are those of the source. No cut-off for these calls is given here.

Biological target: T1, Toll-like receptor 9 (Mus musculus) (UniProt Q9EQU3)
T1 sequence (whole entry): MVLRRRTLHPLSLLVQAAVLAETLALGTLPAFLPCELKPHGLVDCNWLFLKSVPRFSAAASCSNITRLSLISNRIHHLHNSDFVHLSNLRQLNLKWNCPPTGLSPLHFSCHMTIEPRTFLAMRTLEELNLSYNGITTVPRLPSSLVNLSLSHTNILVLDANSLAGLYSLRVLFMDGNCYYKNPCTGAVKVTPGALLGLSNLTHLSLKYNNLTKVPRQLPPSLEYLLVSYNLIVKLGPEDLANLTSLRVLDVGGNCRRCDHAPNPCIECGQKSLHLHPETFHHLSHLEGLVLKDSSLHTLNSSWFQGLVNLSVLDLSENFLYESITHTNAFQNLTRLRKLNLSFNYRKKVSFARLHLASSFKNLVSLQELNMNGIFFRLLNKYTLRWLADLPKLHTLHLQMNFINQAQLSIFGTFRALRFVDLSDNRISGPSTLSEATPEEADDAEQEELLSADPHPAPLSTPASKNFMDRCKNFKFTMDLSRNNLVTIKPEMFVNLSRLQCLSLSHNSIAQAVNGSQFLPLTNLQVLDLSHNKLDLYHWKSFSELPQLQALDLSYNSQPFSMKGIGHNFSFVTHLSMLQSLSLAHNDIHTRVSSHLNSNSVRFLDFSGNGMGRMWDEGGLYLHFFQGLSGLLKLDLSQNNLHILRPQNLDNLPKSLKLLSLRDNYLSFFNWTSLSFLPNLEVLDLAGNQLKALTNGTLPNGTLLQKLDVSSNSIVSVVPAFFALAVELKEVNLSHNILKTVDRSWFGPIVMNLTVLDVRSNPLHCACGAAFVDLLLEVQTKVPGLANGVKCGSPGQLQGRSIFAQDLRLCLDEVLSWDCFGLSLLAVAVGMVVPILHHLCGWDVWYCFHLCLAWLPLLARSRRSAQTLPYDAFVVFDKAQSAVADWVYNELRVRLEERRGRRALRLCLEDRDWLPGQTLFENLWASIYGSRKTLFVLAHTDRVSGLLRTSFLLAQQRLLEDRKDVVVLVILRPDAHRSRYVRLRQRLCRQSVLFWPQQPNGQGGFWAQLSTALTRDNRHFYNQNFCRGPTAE
Experiment: Antagonist activity at mouse TLR9 expressed in HEK293 cells assessed as inhibition of 5'-CTATCTGACGTTCTCTGT-3'-induced NF-kappaB activation by SEAP reporter gene assay
Assay type: functional, cell-based
Outline: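 Mouse TLR9-HEK293 cells were transfected with a SEAP reporter for 6 h. They were then stimulated for 18 h with agonist (0.25 or 0.5 µg/mL) plus increasing antagonist concentrations or set agonist:antagonist ratios. Quanti-Blue read-out, reported as % NF-κB activity with agonist alone as 100%.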

- Activity: Active
SMILES: CO[C@@H]1[C@H](OP(=O)(S)OC[C@H]2O[C@@H](n3ccc(N)nc3=O)C[C@@H]2OP(=O)(S)OC[C@H]2O[C@@H](n3ccc4c(=O)[nH]c(N)nc43)C[C@@H]2OP(=O)(S)OC[C@H]2O[C@@H](n3cc(C)c(=O)[nH]c3=O)C[C@@H]2OP(=O)(S)OC[C@H]2O[C@@H](n3cc(C)c(=O)[nH]c3=O)C[C@@H]2OP(=O)(S)OC[C@H]2O[C@@H](n3ccc(N)nc3=O)C[C@@H]2OP(=O)(S)OC[C@H]2O[C@@H](n3cc(C)c(=O)[nH]c3=O)C[C@@H]2OP(=O)(S)OC[C@H]2O[C@@H](n3ccc(N)nc3=O)C[C@@H]2OP(=O)(S)OC[C@H]2O[C@@H](n3cc(C)c(=O)[nH]c3=O)C[C@@H]2OP(=O)(S)OC[C@H]2O[C@@H](n3cnc4c(=O)[nH]c(N)nc43)C[C@@H]2OP(=O)(S)OC[C@H]2O[C@@H](n3cc(C)c(=O)[nH]c3=O)C[C@@H]2O)[C@@H](COP(=O)(S)O[C@H]2[C@@H](OC)[C@H](n3cnc4c(=O)[nH]c(N)nc43)O[C@@H]2COP(=O)(S)O[C@H]2C[C@H](n3cc(C)c(=O)[nH]c3=O)O[C@@H]2COP(=O)(S)O[C@H]2C[C@H](n3ccc(N)nc3=O)O[C@@H]2COP(=O)(S)O[C@H]2C[C@H](n3cc(C)c(=O)[nH]c3=O)O[C@@H]2COP(=O)(S)O[C@H]2C[C@H](n3cnc4c(N)ncnc43)O[C@@H]2COP(=O)(S)O[C@H]2C[C@H](n3cc(C)c(=O)[nH]c3=O)O[C@@H]2COP(=O)(S)O[C@@H]2C[C@@H](n3ccc(N)nc3=O)O[C@H]2CO)O[C@H]1n1cnc2c(N)ncnc21 (stereo partly specified)
